# Data as given in PMC11127568 (ACS infectious diseases, 2024).
# Where two headings read alike, the source gives them in different places.
# Legend:
# B. duncani [1] = experiment: microbe, parasite or virus in culture; format: cell-based, Babesia duncani (WA1); conditions: read-out: IC50 B. duncani
# B. duncani [2] = experiment: In vitro drug-drug interaction with atovaquone by isobologram analysis; format: cell-based, Babesia duncani; conditions: combination with atovaquone; for Mode of Interaction: isobologram analysis
# Outline: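 B. duncani WA1 grown in A+ human RBCs, DMEM/F12, 5% hematocrit. […] SYBR Green I lysis read-out (ex 497/em 520 nm). FIC50 = IC50 in combination/IC50 alone, summed; ΣFIC50 <0.8 synergy, 0.8–<1.4 additive, ≥1.4 antagonism. ≥2 independent experiments, triplicates.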
# [3] = system: human cell lines (HeLa, HepG2, HEK, and HCT116); experiment: Drug cytotoxicity evaluation; format: cell-based; conditions: 48 h, read-out: IC50 Human cell lines
# B. duncani [4] = experiment: In vivo efficacy in B. duncani lethal infection model in C3H/HeJ mice; set-up: species or system mouse (C3H/HeJ); conditions: for Survival after monotherapy: lethal B. duncani infection, 10 mg/kg oral daily DPI 3 to 7
# Outline: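 Female C3H/HeJ mice (6 weeks, 5 per group) were infected intravenously with 1×10³ B. duncani WA1-infected RBCs. Oral gavage was given daily on DPI 3–7 with 100 μl PEG 400 vehicle or test compound at 10 mg/kg. Parasitemia came from Giemsa-stained thin blood smears, with at least 3000 RBCs counted, followed to DPI 84. Survival by Kaplan-Meier.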
# B. microti = experiment: In vivo efficacy in B. microti chronic infection model in CB.17/SCID mice; set-up: species or system mouse (CB.17/SCID); conditions: SCID mice, 10 mg/kg oral
# [5] = B. duncani, 10 mg/kg oral DPI 3 to 7
SMILES,IC50 (B. duncani [1]) [nM],Mode of Interaction (B. duncani [2]),Survival after monotherapy (B. duncani [4]),other results
COc1cc2[nH]c(C)c(-c3ccc(-c4ccc(OC(F)(F)F)cc4)cc3)c(=O)c2cc1F [ELQ-650],22 ± 4.9,additive (0.8 ≤ ΣFIC50 < 1.4 = additive),–,–
"O=C1C(O)=C([C@H]2CC[C@H](c3ccc(Cl)cc3)CC2)C(=O)c2ccccc21 [Atovaquone, reference compound]",–,–,–,"IC50 (B. duncani [1]; Babesia duncani, Erythrocyte, in Homo sapiens, 62 h): 72 ± 6 nM; IC50 [3]: 5000 nM"
CCOC(=O)OCOc1c(-c2ccc(-c3ccc(OC(F)(F)F)cc3)cc2)c(C)nc2cc(OC)c(Cl)cc12 [ELQ-598],37 ± 2.2,additive (0.8 ≤ ΣFIC50 < 1.4 = additive),survival of these mice for the duration of study,Parasites on Giemsa-stained thin-blood smears on monitoring until DPI 84 (B. duncani [4]; [5]): no parasites could be detected
COc1cc2[nH]c(C)c(-c3ccc(-c4ccc(OC(F)(F)F)cc4)cc3)c(=O)c2cc1Cl [ELQ-596],32 ± 4.9,additive (0.8 ≤ ΣFIC50 < 1.4 = additive),–,–
CCOC(=O)OCOc1c(-c2ccc(-c3ccc(OC(F)(F)F)cc3)cc2)c(C)nc2cc(OC)c(F)cc12 [ELQ-672],57 ± 18,synergistic,animals ultimately succumbing to infection,"Day parasites emerged (B. duncani [4]; [5]): 16 DPI; Parasitemia at DPI 19 (B. duncani [4]; [5]): 8%; Day parasites emerged (B. microti; vehicle DPI 17): 21 DPI; Day peak parasitemia reached (B. microti; vehicle DPI 21): 31 DPI; Mean FIC value (Σ FIC50) (B. duncani [2]; B. duncani in human red blood cells, fixed ratio method): 0.5"
